For experiment [1], the system named is Raji. As to the kind of experiment: Increase in ubiquitinated protein IkBalpha level in leukemia Raji B cells after 24 hrs. The settings on record: Homo sapiens. The class given is functional, cell-based. The method in brief: (§1)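 Raji B cells (RPMI, 10% FBS, 37 °C, 5% CO2) exposed to DMSO solvent or 25 μM compound for 4 or 24 h. Whole cell extracts immunoblotted with antibodies to IκB-α, p27, Bax and ubiquitin, with actin as loading control, and quantified by densitometry.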

Experiment [2] concerns Raji. The experiment can be described thus: Increase in ubiquitinated protein IkBalpha level in leukemia Raji B cells after 4 hrs. The format is functional. Conditions: for Activity: Homo sapiens. The method in brief:
as §1

Experiment [3] concerns Raji. As to the kind of experiment: Inhibition of chymotrypsin like activity of 20S proteasome in leukemia Raji B cells at 25 uM after 24 hrs. The class given is cell-based. The settings on record: Homo sapiens. The method in brief:
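Raji B cells dosed at 25 μM for 4 or 24 h, then harvested and lysed. Whole cell extract (10 μg) incubated with Suc-Leu-Leu-Val-Tyr-AMC (40 μM) in 50 mM Tris-HCl pH 8 at 37 °C for 2.5 h. Released AMC read at ex 380/em 460 nm.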

For experiment [4], the system named is Raji. As to the kind of experiment: Effect on apoptosis in leukemia Raji B cells assessed as increase in caspase 3 activation after 24 hrs. The class given is functional, Homo sapiens. The procedure, abridged:
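Raji B cells (RPMI, 10% FBS, 37 °C, 5% CO2) given 25 μM compound for 4 or 24 h, then harvested and lysed. Lysates incubated with Ac-DEVD-AMC (40 μM) for 2.5 h; caspase-3 activity read from fluorogenic substrate cleavage.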

Experiment [5] relates to Raji. The experiment can be described thus: Increase in ubiquitinated protein p27 level in leukemia Raji B cells after 4 hrs. The class given is functional, Homo sapiens. The settings on record: for Activity: Homo sapiens, TDE = time-dependent effect. The method in brief: as §1
The subject of experiment [6] is Raji. The experiment can be described thus: Increase in ubiquitinated protein bax level in leukemia Raji B cells after 4 hrs. The format is functional, Homo sapiens. Conditions: for Activity: Homo sapiens, TDE = time-dependent effect. The method in brief:
as §1

The test system of experiment [7] is 20S proteasome (Oryctolagus cuniculus). The experiment can be described thus: Inhibition of chymotrypsin like activity of 20S proteasome at 50 uM.
Experiment [8] deals with Raji. The experiment can be described thus: Induction of apoptosis in leukemia Raji B cells assessed as PARP1 ceavage after 24 hrs. The format is functional, cell-based. Conditions: Homo sapiens. The method in brief:
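Raji B cells were treated with DMSO or 25 μM compound for 4 or 24 h. Whole cell extracts were immunoblotted with a polyclonal anti-PARP antibody to detect apoptosis-specific PARP cleavage, with densitometric quantification.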

Experiment [9] has as its system Raji. The experiment can be described thus: Increase in ubiquitinated protein p27 level in leukemia Raji B cells after 24 hrs. The class given is functional, cell-based. The settings on record: Homo sapiens. The method in brief:
as §1

The test system of experiment [10] is Raji. The experiment can be described thus: Increase in ubiquitinated protein bax level in leukemia Raji B cells after 24 hrs. Conditions: Homo sapiens. The class given is functional, cell-based. The method in brief: as §1
The test system of experiment [11] is Raji. As to the kind of experiment: Increase in cell death in leukemia Raji B cells at 25 um after 24 hrs. The class given is functional, Homo sapiens. The procedure, abridged:
(§2)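 Raji B leukaemia cells grown in RPMI with 10% FBS, penicillin and streptomycin at 37 °C under 5% CO2. Treated with 25 μM compound or DMSO solvent for 24 h. Death scored by trypan blue dye exclusion: blue cells and cells with apoptotic morphology (shrinking, blebbing) on phase-contrast microscopy counted as dead.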

Experiment [12] concerns Raji. The experiment can be described thus: Induction of cell death in leukemia Raji B cells at 25 uM after 24 hrs. The format is functional, Homo sapiens. The procedure, abridged:
as §2

Experiment [13] in a line: Inhibition of chymotrypsin like activity of 20S proteasome. More on the design: species or system Homo sapiens. The method in brief: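 Purified rabbit 20S proteasome (35 ng) incubated with the fluorogenic substrate Suc-Leu-Leu-Val-Tyr-AMC (40 μM), with or without compound. Chymotrypsin-like activity was read as substrate hydrolysis.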
The test system of experiment [14] is Raji. The experiment can be described thus: Inhibition of chymotrypsin like activity of 20S proteasome in leukemia Raji B cells at 25 uM after 4 hrs. The format is cell-based. The settings on record: Homo sapiens. The procedure, abridged:
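Raji B cells treated with 25 μM compound for 4 h, then harvested and lysed. Whole-cell extract (10 μg) incubated with 40 μM Suc-Leu-Leu-Val-Tyr-AMC in 50 mM Tris-HCl pH 8 at 37 °C for 2.5 h. Free AMC read by fluorescence at 380 nm excitation and 460 nm emission.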

The values that follow come from ChEMBL document CHEMBL1149605, “A para-amino substituent on the D-ring of green tea polyphenol epigallocatechin-3-gallate as a novel proteasome inhibitor and cancer cell apoptosis inducer” (Bioorg Med Chem, 2007).

Activity calls are given as the source filed them. The calls are words filed in the database; no cut-off is given here.

As a reminder, the inhibition is how much of the control response was suppressed. A lower inhibition goes with a response near the control. In the case of `CC(=O)Oc1cc(OC(C)=O)c2c(c1)O[C@H](c1cc(OC(C)=O)c(OC(C)=O)c(OC(C)=O)c1)[C@H](OC(=O)c1ccc(N)cc1)C2`, the outcome in the experiment with Raji [1], with Raji [8], with Raji [9] and in the experiment with Raji [10] was Active. Moreover, the outcome in the experiment with Raji [2] was inactive. The inhibition with Raji [3] was 39%; in experiment [7], less than 20%. The Fold change in the experiment with Raji [4] is given as 4.7; in the experiment with Raji [5], 2; with Raji [6], 3.3; with Raji [11] it was 3.5.

By IC50 is commonly meant the concentration needed to halve the response being measured. With `Nc1ccc(C(=O)O[C@@H]2Cc3c(O)cc(O)cc3O[C@@H]2c2cc(O)c(O)c(O)c2)cc1`, the Activity is 10% with Raji [12], “tde” with Raji [2] (TDE = time-dependent effect), “tde” with Raji [5] and “tde” in the experiment with Raji [6]. Further, the concentration for half-maximal inhibition (IC50) in [13] is 840 nM.

The compound `CC(=O)Oc1cc(OC(C)=O)c2c(c1)O[C@H](c1cc(OC(C)=O)c(OC(C)=O)c(OC(C)=O)c1)[C@H](OC(=O)c1cc(OC(C)=O)c(OC(C)=O)c(OC(C)=O)c1)C2` gave an inhibition in [7] of less than 20%.

Consider `O=C(O[C@@H]1Cc2c(O)cc(O)cc2O[C@@H]1c1cc(O)c(O)c(O)c1)c1cc(O)c(O)c(O)c1` [EPIGALOCATECHIN GALLATE], for which the inhibition was 4% with Raji [14] and 10% with Raji [3]. Besides, the IC50 in experiment [13] was determined as 200 nM.

With `CC(C)(C)OC(=O)Nc1ccc(C(=O)O[C@@H]2Cc3c(O)cc(O)cc3O[C@@H]2c2cc(O)c(O)c(O)c2)cc1`, the Activity was 10% in the experiment with Raji [12], “tde” with Raji [2] (TDE = time-dependent effect), “tde” in the experiment with Raji [5] and “tde” in the experiment on Raji [6]. In addition, half-maximal inhibition in experiment [13] (IC50) was put at 3850 nM.

As to `CC(=O)Oc1cc(OC(C)=O)c2c(c1)O[C@H](c1cc(OC(C)=O)c(OC(C)=O)c(OC(C)=O)c1)[C@H](OC(=O)c1ccc(NC(=O)OC(C)(C)C)cc1)C2`, the outcome in the experiment with Raji [1], in the experiment on Raji [8], with Raji [9] and in the experiment on Raji [10] was Active. Besides, the Fold change in the experiment on Raji [2] was 1.4; in the experiment with Raji [4], 5.5; in the experiment on Raji [5], 2.1; in the experiment on Raji [6], 3.5; in the experiment with Raji [11] it was 5. In addition, the inhibition in the experiment on Raji [3] was 65%; in experiment [7] it was less than 20%.
